Screening data from PubChem BioAssay.
Hits are enriched below; roughly 3.1% of the tested compounds scored in any of these assays.
KCNQ1 act: human KCNQ1 channel potentiation or activation; P51787; actives 0.35% (n = 310,000); B-score at 10 µM; CHO-K1 KCNQ1, thallium flux FluxOR fluorescence; hits give high values;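 active = fluorescence ratio B-score, a plate-corrected score, at least three library SD, with initial intensity B-score within 5 SD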
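Medium – assay buffer, equal DMSO in all wells · Material – CHO-K1 cell line with stable KCNQ1 potassium channel expression · Signal – kinetic FluxOR thallium fluorescence, 10-s 1-Hz baseline, 110-s post-stimulus read · Compound – single concentration per compound, DMSO matched to controls · Schedule – 37 °C overnight plating, 90-min dark dye load, 20-min compound pretreatment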
hERG rescue: hERG (human) protection from proarrhythmic block; activation (rescue from dofetilide block), less the hit threshold, % at 10 µM; CHO-hERG, FluxOR thallium flux, dofetilide IC70 present; Q12809; actives 0.51% (n = 310,000); AID 1511;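 active = activation above the mean of controls blocked by dofetilide plus 5 SD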;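 note: thallium influx through hERG after potassium depolarization seen as dye fluorescence rise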
Target sequence (Q12809 whole entry, looked up): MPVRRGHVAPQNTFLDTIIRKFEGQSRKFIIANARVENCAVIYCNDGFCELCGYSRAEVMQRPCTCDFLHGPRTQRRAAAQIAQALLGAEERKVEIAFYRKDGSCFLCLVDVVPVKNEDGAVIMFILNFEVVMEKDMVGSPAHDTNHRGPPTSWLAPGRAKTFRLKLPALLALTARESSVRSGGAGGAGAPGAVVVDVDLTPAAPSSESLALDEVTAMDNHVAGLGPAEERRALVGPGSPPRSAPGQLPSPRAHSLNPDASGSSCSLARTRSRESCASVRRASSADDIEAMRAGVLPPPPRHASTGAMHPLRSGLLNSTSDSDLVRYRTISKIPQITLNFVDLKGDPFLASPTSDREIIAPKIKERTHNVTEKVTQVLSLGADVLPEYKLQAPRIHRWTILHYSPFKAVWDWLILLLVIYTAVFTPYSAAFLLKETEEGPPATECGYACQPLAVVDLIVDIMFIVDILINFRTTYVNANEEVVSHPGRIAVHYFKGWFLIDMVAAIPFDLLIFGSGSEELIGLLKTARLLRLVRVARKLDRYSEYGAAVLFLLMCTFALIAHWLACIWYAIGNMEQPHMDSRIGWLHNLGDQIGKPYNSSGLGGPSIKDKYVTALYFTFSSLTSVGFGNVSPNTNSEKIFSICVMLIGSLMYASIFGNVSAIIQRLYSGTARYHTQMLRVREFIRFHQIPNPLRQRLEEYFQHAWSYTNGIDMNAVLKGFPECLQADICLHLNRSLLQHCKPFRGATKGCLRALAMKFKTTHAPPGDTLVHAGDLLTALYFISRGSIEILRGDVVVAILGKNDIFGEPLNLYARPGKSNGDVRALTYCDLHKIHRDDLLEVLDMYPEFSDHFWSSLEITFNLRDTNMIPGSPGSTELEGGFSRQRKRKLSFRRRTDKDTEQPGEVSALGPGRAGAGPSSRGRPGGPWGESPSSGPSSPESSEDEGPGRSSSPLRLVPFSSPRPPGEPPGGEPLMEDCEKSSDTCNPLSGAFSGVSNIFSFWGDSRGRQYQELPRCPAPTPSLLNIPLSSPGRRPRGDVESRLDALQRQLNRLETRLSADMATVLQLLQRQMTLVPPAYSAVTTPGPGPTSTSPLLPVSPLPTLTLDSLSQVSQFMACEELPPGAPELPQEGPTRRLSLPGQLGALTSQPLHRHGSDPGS
KCNK9 inh: blocks the human KCNK9 two-pore domain potassium channel. actives 1.2% (n = 310,000). B-score at 10 µM. HEK293 KCNK9, FluxOR thallium flux fluorescence; hits give low values. Q9NPC2. AID 488922;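 active = ratio B-score over 3 SD below the library mean, with starting fluorescence within 5 SD of its mean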;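 note: negative B-score means less thallium flux so channel inhibition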
KCNQ1 inh: blocks the human KCNQ1 potassium channel; CHO-K1 KCNQ1, FluxOR thallium flux fluorescence; hits give high values; B-score at 10 µM; actives 1.3% (n = 310,000);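 active = compounds whose thallium flux B-score, printed positive for inhibition, exceeds three library SD while starting fluorescence stays within three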;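 note: channel opened by potassium depolarization with thallium stimulus after 20 min compound exposure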
KCNK3 block: human KCNK3 channel inhibition, primary screen; CHO-KCNK3 thallium flux, FluxOR fluorescence; hits give low values; B-score at 10 µM; actives 0.84% (n = 340,000);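 active = B-score under library mean minus 4 SD, starting fluorescence ratio at most library mean plus 5 SD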;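 note: more negative B-score means stronger inhibition of thallium flux through KCNK3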
Large screens that a line does not name were inactive.

CC(C#N)CCC#N (centres undefined)	none (no result: KCNQ1 act, hERG rescue, KCNK9 inh, KCNQ1 inh)
CC(=O)OC(C)(C)/C=C/C(=O)C(C)(O)C1[C@H](O)C[C@@]2(C)C3CC=C4C(CC[C@@H](O)C4(C)C)[C@]3(CO)C(=O)C[C@]12C (some centres undefined)	KCNQ1 act 13
COc1cccc(-n2c(/C=C/c3ccc(O)c(O)c3)nc3ccccc3c2=O)c1	KCNQ1 inh 6
Clc1ccc(C[n+]2c(-c3ccccc3)cc(-c3ccccc3)cc2-c2ccccc2)cc1	KCNK9 inh -8.27, KCNQ1 inh 13
CC(=NCc1ccco1)c1c(O)n(-c2ccc(Cl)cc2)c(=O)[nH]c1=O	none
CN1C(=O)C[N+]([O-])=C(c2ccccc2)c2cc(Cl)ccc21	none (no result: KCNQ1 act, hERG rescue, KCNK9 inh, KCNQ1 inh)
O=c1c2ccccc2nc(/C=C/c2ccccc2O)n1-c1ccccc1O	none
CN(c1ccccc1)P(=O)(N1CC1)N1CC1	none (no result: KCNQ1 act, hERG rescue, KCNK9 inh, KCNQ1 inh)
C/C(=N\Nc1cccc2ccccc12)c1c(O)n(Cc2ccccc2)c(=O)[nH]c1=O	KCNK9 inh -7.22
Oc1ccc(-[n+]2c(-c3ccccc3)cc(-c3ccccc3)cc2-c2ccccc2)cc1	KCNK9 inh -7.33, KCNQ1 inh 10
COc1ccccc1CN1CCCC(C(=O)c2ccccc2OC)C1 (centres undefined)	none
O=C(c1cc(C(=O)NCc2ccccc2)c(=O)n(Cc2ccccc2)c1)c1cc(Br)ccc1O	KCNQ1 inh 6
CC1N=C(c2ccccc2Cl)c2cc(Br)ccc2NC1=O (centres undefined)	hERG rescue 7.6
COc1ccc(CC(C)NCCC(c2ccccc2)c2ccccc2)cc1 (centres undefined)	KCNQ1 inh 6
COC(=O)C(C)Oc1cc(C)cc2oc(=O)c3c(c12)CCCC3 (centres undefined)	KCNK3 block -9.19
CC(C)(C)c1cc([N+](=O)[O-])cc(C(C)(C)C)c1O	KCNQ1 inh 6 (no result: KCNK3 block)
CC1=CC2/C=C(\C)CCC(O)C(O)/C=C/C(=O)C23C(=O)NC(CC(C)C)C3C1C (centres undefined)	KCNQ1 act 10
O[C@@H]1CCCN2CCc3c([nH]c4ccccc34)[C@H]12	none
COc1cccc(CC(=O)N2CCN(Cc3cccc(Cl)c3)CC2)c1	KCNQ1 act 8
Cc1cc(-c2ccccc2)cc(-c2ccccc2)[n+]1CCc1ccccc1	KCNK9 inh -8.03, KCNQ1 inh 8
O=C1NC(=O)N(c2ccc3c(c2)OCO3)C(=O)/C1=C/c1ccc(N2CCCCC2)o1	KCNK9 inh -7.66, KCNQ1 inh 6
CN(C)Cc1c[nH]c2cc([N+](=O)[O-])ccc12	none (no result: KCNQ1 act, hERG rescue, KCNK9 inh, KCNQ1 inh)
N#CC1=C(N)Oc2cc(O)ccc2C1c1ccc2c(c1)OCO2 (centres undefined)	KCNK9 inh -7.52
COC(=O)C1=C(c2c(C)noc2C)C[C@@H]2CC[C@H]1N2C(=O)NCCO	none (no result: KCNQ1 act, hERG rescue, KCNK9 inh, KCNQ1 inh)
N#CC(C#N)=NNc1ccc(-n2ccc(C(F)(F)F)n2)cc1	KCNQ1 inh 7
ClCCN1CCSCC1	none (no result: KCNQ1 act, hERG rescue, KCNK9 inh, KCNQ1 inh)
CCN(CC)c1ccc(/C=C2\C(=O)NC(=S)N(C)C2=O)o1	KCNQ1 inh 7
O=C(Cc1ccccc1)Oc1cccc(N2C(=O)CCC2=O)c1	none
O=C(O)C1(Br)CC12c1ccccc1-c1ccccc12 (centres undefined)	none (no result: KCNQ1 act, hERG rescue, KCNK9 inh, KCNQ1 inh)
COc1ccc(-[n+]2c(-c3ccccc3)cc(-c3ccccc3)cc2-c2ccccc2)cc1	KCNK9 inh -8.85, KCNQ1 inh 6 (no result: KCNK3 block)
O=c1c2ccccc2nc(CNCc2ccco2)n1-c1ccc(F)cc1	none
CCN(CC)c1ccc(/C=C2\C(=O)NC(=S)N(c3ccc(OC)cc3OC)C2=O)o1	KCNQ1 inh 6
C#CC1(O)CCC2C3CCC4=C/C(=N/OCC(=O)NCC(=O)NC(C(=O)O)C(C)C)CC[C@]4(C)C3CC[C@@]21C (some centres undefined)	none
CN1CC(C#N)C2(O)c3ccccc3CCC2C1 (centres undefined)	none
CCOc1ccc(-c2cc(C)[n+](CCc3ccc(OC)c(OC)c3)c(-c3ccc(OCC)cc3)c2)cc1	KCNQ1 inh 10
C#CCOC(=O)C1=CCCN(C)C1	none (no result: KCNQ1 act, hERG rescue, KCNK9 inh, KCNQ1 inh)
O=C1c2ccccc2C2(c3ccc(Cl)cc3)NCCN12 (centres undefined)	hERG rescue 4.8
CC(C)C[C@H]1C(=O)N2CCCC2[C@]2(O)O[C@](NC(=O)[C@@H]3C=C4c5cccc6[nH]cc(c56)CC4N(C)C3)(C(C)C)C(=O)N12 (some centres undefined)	KCNQ1 inh 8
